Test results taken from ChEMBL document CHEMBL3632502, “Bivalent ligands incorporating curcumin and diosgenin as multifunctional compounds against Alzheimer's disease” (Bioorg Med Chem, 2015).
The source made the active and inactive calls. The calls are words filed in the database; no cut-off is given here.

Tests used:
[1] = (§1) Neuroprotective activity against tetracycline deficiency-mediated cell viability loss in human MC65 cells at 1 uM after 72 hrs by MTT assay relative to control; format: functional
Summary of the method: (§2)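 MC65 cells washed twice in PBS, seeded in Opti-MEM at 4×10^4 cells/well, treated at 37 °C under +TC or −TC for 72 h. MTT (5 mg/mL in PBS) added for 4 h, formazan dissolved in DMSO, A570 read. Viability expressed as percent of +TC control; EC50 from concentration series, SEM.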

[2] = molecular target: Amyloid-beta precursor protein (Homo sapiens) (UniProt P05067); assay: Binding affinity to amyloid beta in human MC65 cells assessed as inhibition of tetracycline deficiency-induced amyloid beta oligomerization after 48 hrs by Western blot analysis; format: cell-based
Amyloid-beta precursor protein (Homo sapiens), sequence (P05067 whole entry): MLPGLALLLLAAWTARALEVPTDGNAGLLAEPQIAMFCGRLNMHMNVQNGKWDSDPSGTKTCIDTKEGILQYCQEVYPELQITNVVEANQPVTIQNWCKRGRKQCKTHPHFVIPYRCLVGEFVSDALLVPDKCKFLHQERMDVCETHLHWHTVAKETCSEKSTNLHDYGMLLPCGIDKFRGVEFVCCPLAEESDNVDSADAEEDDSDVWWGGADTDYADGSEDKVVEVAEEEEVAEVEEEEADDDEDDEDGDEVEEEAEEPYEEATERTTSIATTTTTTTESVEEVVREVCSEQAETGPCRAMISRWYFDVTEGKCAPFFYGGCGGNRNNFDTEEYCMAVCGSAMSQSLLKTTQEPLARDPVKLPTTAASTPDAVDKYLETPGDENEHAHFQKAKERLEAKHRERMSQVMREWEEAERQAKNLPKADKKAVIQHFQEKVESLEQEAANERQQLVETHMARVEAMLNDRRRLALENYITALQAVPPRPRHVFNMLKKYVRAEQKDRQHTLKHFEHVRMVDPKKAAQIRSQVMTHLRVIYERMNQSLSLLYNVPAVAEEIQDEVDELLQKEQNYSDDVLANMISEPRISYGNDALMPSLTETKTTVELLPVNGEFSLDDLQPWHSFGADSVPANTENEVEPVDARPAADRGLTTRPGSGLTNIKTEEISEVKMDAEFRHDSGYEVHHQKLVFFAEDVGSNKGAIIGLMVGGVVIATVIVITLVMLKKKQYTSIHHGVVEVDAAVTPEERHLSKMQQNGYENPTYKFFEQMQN
Summary of the method: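 MC65 cells in Opti-MEM (2×10^6 cells/well) treated at 37 °C under +TC or −TC for 48 h, then lysed by sonication in Tricine buffer. Supernatant protein (20.0 μg, Bradford-quantified) run on Tris-Tricine SDS-PAGE and blotted to PVDF. Probed with 6E10 overnight at 4 °C, HRP secondary, chemiluminescence; α-tubulin loading control. Total oligomers quantified, n=6, SEM.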

MC65 [3] = assay: Effect on tetracycline deficiency-induced total amyloid beta42 level in human MC65 cells at 0.1 to 1 uM after 48 hrs by ELISA; format: functional, cell-based
Summary of the method: (§3)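 MC65 cells in Opti-MEM (4×10^4 cells/well) treated at 37 °C under +TC or −TC for 48 h. Conditioned medium captured on BNT77-coated plates overnight at 4 °C, detected with HRP-BA27 (Aβ40) or HRP-BC05 (Aβ42) for 1 h at room temperature, TMB 30 min, A450. Values in pM from Aβ standard calibration curves.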

[4] = Neuroprotective activity against tetracycline deficiency-mediated cell viability loss in human MC65 cells after 72 hrs by MTT assay; format: functional, cell-based; details: MC65, 72 h; summary of the method: as §2
MC65 [5] = assay: Antioxidant activity in human MC65 cells assessed as decrease in tetracycline deficiency-mediated reactive oxygen species formation at 0.1 uM after 48 hrs by DCFH-DA probe-based flow cytometric analysis; format: functional, cell-based
Summary of the method: (§4)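 MC65 cells washed in PBS, resuspended in Opti-MEM, seeded at 2×10^6 cells/well, treated at 37 °C with or without TC (1 μg/mL in culture medium) for 48 h. Harvested cells washed in cold PBS, loaded with 25 μM DCFH-DA in PBS for 1 h in the dark, and analysed by flow cytometry. Fluorescence expressed as percent of control.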

[6] = Metal chelating activity assessed as compound-Fe2+ complex formation at 50 uM after 10 mins by UV-vis spectra analysis; format: physicochemical
Summary of the method: (§5)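 Compound (50 μM) mixed with CuSO4, FeCl2 or ZnCl2 (50 μM) in deionized water, kept 10 min at room temperature, then UV absorption spectrum recorded from 200 to 600 nm.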

[7] = Metal chelating activity assessed as compound-Zn2+ complex formation at 50 uM after 10 mins by UV-vis spectra analysis; format: physicochemical; summary of the method: as §5
MC65 [8] = assay: Effect on tetracycline deficiency-induced total amyloid beta40 level in human MC65 cells at 0.1 to 1 uM after 48 hrs by ELISA; format: functional, cell-based; summary of the method: as §3
[9] = molecular target: Amyloid-beta precursor protein (Homo sapiens) (UniProt P05067); assay: Inhibition of amyloid beta42 (unknown origin) aggregation after 48 hrs by ThT assay
Summary of the method: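 Aβ42 (25 μM in PBS pH 7.4, 9 μL) mixed with 1 μL of compound in DMSO (0.01–100 μM solutions), triplicates with solvent control, incubated dark at room temperature 48 h. Then 5 μM ThT in 50 mM glycine pH 8.0 added; fluorescence read at ex 446/em 490 nm, with no-ThT background subtracted.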

[10] = Metal chelating activity assessed as compound-Cu2+ complex formation at 50 uM after 10 mins by UV-vis spectra analysis; format: physicochemical; summary of the method: as §5
MC65 [11] = assay: as §1; format: functional; summary of the method: as §2
MC65 [12] = assay: Antioxidant activity in human MC65 cells assessed as decrease in tetracycline deficiency-mediated reactive oxygen species formation at 0.3 uM after 48 hrs by DCFH-DA probe-based flow cytometric analysis; format: functional, cell-based; summary of the method: as §4

COc1cc(/C=C/C(=O)/C(Cc2cn(CCOCCOCCNC(=O)CCC(=O)O[C@H]3CC[C@@]4(C)C(=CC[C@H]5[C@@H]6C[C@@H]7O[C@]8(CC[C@@H](C)CO8)[C@@H](C)[C@@H]7[C@@]6(C)CC[C@@H]54)C3)nn2)=C(O)/C=C/c2ccc(O)c(OC)c2)ccc1O
Activity [1]: >=80%
inhibition [2]: Dose-dependent effect
Activity (MC65 [3]): inactive
EC50 [4]: 112 nM
Activity (MC65 [5]): Active
Activity [6]: Not Active
Activity [7]: Not Active
Activity (MC65 [8]): inactive
inhibition [9]: Dose-dependent effect
Activity [10]: Not Active

CCCCCC(=O)O[C@H]1CC[C@@]2(C)C(=CC[C@@H]3[C@@H]4C[C@@H]5O[C@]6(CC[C@@H](C)CO6)[C@@H](C)[C@@H]5[C@@]4(C)CC[C@@H]32)C1
Activity (MC65 [11]): inactive

CC(C)Cc1cn(CCOCCOCCNC(=O)CCC(=O)O[C@H]2CC[C@@]3(C)C(=CC[C@H]4[C@@H]5C[C@@H]6O[C@]7(CC[C@@H](C)CO7)[C@@H](C)[C@@H]6[C@@]5(C)CC[C@@H]43)C2)nn1
Activity (MC65 [11]): inactive

COC(=O)CCC(=O)NCCOCCOCCn1cc(C/C(C(=O)/C=C/c2ccc(O)c(OC)c2)=C(O)\C=C\c2ccc(O)c(OC)c2)nn1
Activity (MC65 [11]): inactive

COc1cc(/C=C/C(=O)/C(Cc2cn(CCCCC(=O)NCCOCCOCCOCC(=O)O[C@H]3CC[C@@]4(C)C(=CC[C@H]5[C@@H]6C[C@@H]7O[C@]8(CC[C@@H](C)CO8)[C@@H](C)[C@@H]7[C@@]6(C)CC[C@@H]54)C3)nn2)=C(O)/C=C/c2ccc(O)c(OC)c2)ccc1O
Activity [1]: >=80%
inhibition [2]: Dose-dependent effect
Activity (MC65 [12]): Active
Activity (MC65 [3]): inactive
EC50 [4]: 232 nM
Activity [6]: Not Active
Activity [7]: Not Active
Activity (MC65 [8]): inactive
inhibition [9]: Dose-dependent effect
Activity [10]: Not Active

C[C@@H]1CC[C@@]2(OC1)O[C@H]1C[C@H]3[C@@H]4CC=C5C[C@@H](O)CC[C@]5(C)[C@H]4CC[C@]3(C)[C@H]1[C@@H]2C
Activity (MC65 [11]): inactive

COc1cc(/C=C/C(=O)CC(=O)/C=C/c2ccc(O)c(OC)c2)ccc1O
Activity (MC65 [11]): inactive

COc1cc(/C=C/C(=O)/C(Cc2cn(CCCCCCCCCC(=O)NCCOCCOCCOCC(=O)O[C@H]3CC[C@@]4(C)C(=CC[C@H]5[C@@H]6C[C@@H]7O[C@]8(CC[C@@H](C)CO8)[C@@H](C)[C@@H]7[C@@]6(C)CC[C@@H]54)C3)nn2)=C(O)/C=C/c2ccc(O)c(OC)c2)ccc1O
EC50 [4]: 309 nM

COc1cc(/C=C/C(=O)/C(Cc2cn(CCCCCCCCCCCC(=O)NCCOCCOCCOCC(=O)O[C@H]3CC[C@@]4(C)C(=CC[C@H]5[C@@H]6C[C@@H]7O[C@]8(CC[C@@H](C)CO8)[C@@H](C)[C@@H]7[C@@]6(C)CC[C@@H]54)C3)nn2)=C(O)/C=C/c2ccc(O)c(OC)c2)ccc1O
EC50 [4]: 4620 nM

COc1cc(/C=C/C(=O)/C(Cc2cn(CCCCCC(=O)NCCOCCOCCOCC(=O)O[C@H]3CC[C@@]4(C)C(=CC[C@H]5[C@@H]6C[C@@H]7O[C@]8(CC[C@@H](C)CO8)[C@@H](C)[C@@H]7[C@@]6(C)CC[C@@H]54)C3)nn2)=C(O)/C=C/c2ccc(O)c(OC)c2)ccc1O
Activity [1]: >=80%
EC50 [4]: 381 nM

COc1cc(/C=C/C(=O)/C(Cc2cn(CCCCCCCC(=O)NCCOCCOCCOCC(=O)O[C@H]3CC[C@@]4(C)C(=CC[C@H]5[C@@H]6C[C@@H]7O[C@]8(CC[C@@H](C)CO8)[C@@H](C)[C@@H]7[C@@]6(C)CC[C@@H]54)C3)nn2)=C(O)/C=C/c2ccc(O)c(OC)c2)ccc1O
Activity [1]: >=80%
EC50 [4]: 1040 nM
